From ChEMBL document CHEMBL1137737, “Synthesis, antimicrobial and cytotoxic activities of 1,3,4-oxadiazoles, 1,3,4-thiadiazoles and 1,2,4-triazoles” (Eur J Med Chem, 2009)
≈ marks a conversion by molar mass, not a printed value.

Legend:
Format in all cases: functional
Curvularia lunata [1] = test: Antifungal activity against Curvularia lunata NCIM 716 after 48 hrs by microdilution susceptibility method; details: NCIM 716, 48 h
Outline: (§1)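 This is a microdilution susceptibility test. Organism suspensions are inoculated into wells holding the dilution series, then incubated at 36 °C for 24 h (bacteria) or 48 h (fungi). MIC is the lowest concentration giving no turbidity, i.e. complete inhibition of visible growth.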

Fusarium solani [2] = test: Antifungal activity against Fusarium solani NCIM 1330 at 100 ug/disk after 48 hrs by agar disc-diffusion method; details: NCIM 1330, 48 h, read-out: DIZ
Outline: (§2)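 Sterile 6 mm filter-paper discs are soaked in compound solution in DMSO and placed on nutrient agar plates already inoculated with each organism. Plates are incubated at 37 °C. The diameter of the growth-inhibition zone is read after 24 h for bacteria and after 48 h for fungi.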

Curvularia lunata [3] = test: Antifungal activity against Curvularia lunata NCIM 716 at 100 ug/disk after 48 hrs by agar disc-diffusion method; details: NCIM 716, 48 h, read-out: DIZ; outline: as §2
Aspergillus niger [4] = test: Antifungal activity against Aspergillus niger NCIM 596 after 48 hrs by microdilution susceptibility method; details: NCIM 596, 48 h; outline: as §1
Aspergillus niger [5] = test: Antifungal activity against Aspergillus niger NCIM 596 at 200 ug/disk after 48 hrs by agar disc-diffusion method; details: NCIM 596, 48 h, read-out: DIZ; outline: as §2
Aspergillus niger [6] = test: Antifungal activity against Aspergillus niger NCIM 596 at 100 ug/disk after 48 hrs by agar disc-diffusion method; details: NCIM 596, 48 h, read-out: DIZ; outline: as §2
Fusarium solani [7] = test: Antifungal activity against Fusarium solani NCIM 1330 at 200 ug/disk after 48 hrs by agar disc-diffusion method; details: NCIM 1330, 48 h, read-out: DIZ; outline: as §2
Curvularia lunata [8] = test: Antifungal activity against Curvularia lunata NCIM 716 at 200 ug/disk after 48 hrs by agar disc-diffusion method; details: NCIM 716, 48 h, read-out: DIZ; outline: as §2
Fusarium solani [9] = test: Antifungal activity against Fusarium solani NCIM 1330 after 48 hrs by microdilution susceptibility method; details: NCIM 1330, 48 h; outline: as §1
Bacillus subtilis [10] = test: Antibacterial activity against Bacillus subtilis NCIM 2063 at 100 ug/disk after 24 hrs by agar disc-diffusion method; details: NCIM 2063, 24 h, read-out: DIZ; outline: as §2
Klebsiella pneumoniae [11] = test: Antibacterial activity against Klebsiella pneumoniae NCIM 2957 after 24 hrs by microdilution susceptibility method; details: NCIM 2957, 24 h; outline: as §1
Bacillus subtilis [12] = test: Antibacterial activity against Bacillus subtilis NCIM 2063 after 24 hrs by microdilution susceptibility method; details: NCIM 2063, 24 h; outline: as §1
Bacillus subtilis [13] = test: Antibacterial activity against Bacillus subtilis NCIM 2063 at 200 ug/disk after 24 hrs by agar disc-diffusion method; details: NCIM 2063, 24 h, read-out: DIZ; outline: as §2
Staphylococcus aureus [14] = test: Antibacterial activity against Staphylococcus aureus NCIM 5021 at 200 ug/disk after 24 hrs by agar disc-diffusion method; details: NCIM 5021, 24 h, read-out: DIZ; outline: as §2
Staphylococcus aureus [15] = test: Antibacterial activity against Staphylococcus aureus NCIM 5021 after 24 hrs by microdilution susceptibility method; details: NCIM 5021, 24 h; outline: as §1
Klebsiella pneumoniae [16] = test: Antibacterial activity against Klebsiella pneumoniae NCIM 2957 at 100 ug/disk after 24 hrs by agar disc-diffusion method; details: NCIM 2957, 24 h, read-out: DIZ; outline: as §2
Proteus vulgaris [17] = test: Antibacterial activity against Proteus vulgaris NCIM 2027 at 200 ug/disk after 24 hrs by agar disc-diffusion method; details: NCIM 2027, 24 h, read-out: DIZ; outline: as §2
Proteus vulgaris [18] = test: Antibacterial activity against Proteus vulgaris NCIM 2027 at 100 ug/disk after 24 hrs by agar disc-diffusion method; details: NCIM 2027, 24 h, read-out: DIZ; outline: as §2
Proteus vulgaris [19] = test: Antibacterial activity against Proteus vulgaris NCIM 2027 after 24 hrs by microdilution susceptibility method; details: NCIM 2027, 24 h; outline: as §1
Klebsiella pneumoniae [20] = test: Antibacterial activity against Klebsiella pneumoniae NCIM 2957 at 200 ug/disk after 24 hrs by agar disc-diffusion method; details: NCIM 2957, 24 h, read-out: DIZ; outline: as §2
Staphylococcus aureus [21] = test: Antibacterial activity against Staphylococcus aureus NCIM 5021 at 100 ug/disk after 24 hrs by agar disc-diffusion method; details: NCIM 5021, 24 h, read-out: DIZ; outline: as §2

Row | MIC (Curvularia lunata [1]) [µg/mL] | MIC (Aspergillus niger [4]) [µg/mL] | MIC (Fusarium solani [9]) [µg/mL] | MIC (Bacillus subtilis [12]) [µg/mL] | MIC (Staphylococcus aureus [15]) [µg/mL] | MIC (Proteus vulgaris [19]) [µg/mL] | SMILES | zone of inhibition at 100 µg/disc (Fusarium solani [2]) [mm] | zone of inhibition at 100 µg/disc (Curvularia lunata [3]) [mm] | zone of inhibition at 200 µg/disc (Aspergillus niger [5]) [mm] | zone of inhibition at 100 µg/disc (Aspergillus niger [6]) [mm] | zone of inhibition at 200 µg/disc (Fusarium solani [7]) [mm] | zone of inhibition at 200 µg/disc (Curvularia lunata [8]) [mm] | zone of inhibition at 100 µg/disc (Bacillus subtilis [10]) [mm] | zone of inhibition at 200 µg/disc (Bacillus subtilis [13]) [mm] | zone of inhibition at 200 µg/disc (Staphylococcus aureus [14]) [mm] | zone of inhibition at 100 µg/disc (Klebsiella pneumoniae [16]) [mm] | zone of inhibition at 200 µg/disc (Proteus vulgaris [17]) [mm] | zone of inhibition at 100 µg/disc (Proteus vulgaris [18]) [mm] | zone of inhibition at 200 µg/disc (Klebsiella pneumoniae [20]) [mm] | zone of inhibition at 100 µg/disc (Staphylococcus aureus [21]) [mm] | also measured
1 | 400 (≈ 1140 µM) | 400 (≈ 1140 µM) | 400 (≈ 1140 µM) | 400 (≈ 1140 µM) | 400 (≈ 1140 µM) | – | O=S(=O)(Cc1nnc(-c2ccccc2Cl)s1)c1ccccc1 | 19 | 18 | 18 | 15 | 22 | 21 | 15 | 18 | 23 | 17 | 19 | 16 | 21 | 20 | –
2 | 100 (≈ 276 µM) | 100 (≈ 276 µM) | 100 (≈ 276 µM) | 200 (≈ 551 µM) | 100 (≈ 276 µM) | 200 (≈ 551 µM) | Nn1c(CS(=O)(=O)Cc2ccccc2)nnc1-c1ccccc1Cl | 21 | 18 | 21 | 17 | 23 | 20 | 30 | 34 | 32 | 24 | 29 | 26 | 28 | 29 | MIC (Klebsiella pneumoniae [11]): 200 µg/mL (≈ 551 µM)
3 | 200 (≈ 548 µM) | 200 (≈ 548 µM) | 200 (≈ 548 µM) | 200 (≈ 548 µM) | 100 (≈ 274 µM) | 200 (≈ 548 µM) | O=S(=O)(Cc1ccccc1)Cc1nnc(-c2ccccc2Cl)s1 | 20 | 19 | 19 | 16 | 23 | 21 | 25 | 28 | 29 | 19 | 22 | 18 | 23 | 26 | MIC (Klebsiella pneumoniae [11]): 200 µg/mL (≈ 548 µM)
4 | 200 (≈ 551 µM) | 200 (≈ 551 µM) | 100 (≈ 276 µM) | 100 (≈ 276 µM) | 100 (≈ 276 µM) | 200 (≈ 551 µM) | Nn1c(CS(=O)(=O)Cc2ccc(Cl)cc2)nnc1-c1ccccc1 | 24 | 24 | 20 | 18 | 26 | 27 | 28 | 33 | 31 | 27 | 29 | 26 | 29 | 27 | MIC (Klebsiella pneumoniae [11]): 200 µg/mL (≈ 551 µM)
5 | 400 (≈ 1270 µM) | – | 400 (≈ 1270 µM) | 400 (≈ 1270 µM) | 400 (≈ 1270 µM) | – | Nn1c(CS(=O)(=O)c2ccccc2)nnc1-c1ccccc1 | 22 | 20 | 22 | 19 | 25 | 24 | 14 | 17 | 18 | 15 | 18 | 16 | 18 | 16 | –
6 | 400 (≈ 1140 µM) | 400 (≈ 1140 µM) | 400 (≈ 1140 µM) | 400 (≈ 1140 µM) | 400 (≈ 1140 µM) | – | O=S(=O)(Cc1nnc(-c2ccccc2)s1)c1ccc(Cl)cc1 | 18 | 19 | 19 | 16 | 21 | 21 | 18 | 23 | 23 | 15 | 19 | 16 | 17 | 20 | –
7 | 400 (≈ 1080 µM) | – | 400 (≈ 1080 µM) | 400 (≈ 1080 µM) | 400 (≈ 1080 µM) | – | O=S(=O)(Cc1nnc(-c2ccccc2Cl)o1)c1ccc(Cl)cc1 | 16 | 17 | 16 | 15 | 19 | 19 | 16 | 17 | 18 | 14 | 19 | 16 | 17 | 15 | –
8 | 200 (≈ 573 µM) | – | 400 (≈ 1150 µM) | 200 (≈ 573 µM) | 400 (≈ 1150 µM) | – | Nn1c(CS(=O)(=O)c2ccccc2)nnc1-c1ccccc1Cl | 23 | 22 | 21 | 18 | 25 | 25 | 19 | 22 | 20 | 17 | 18 | 16 | 20 | 17 | –
9 | 200 (≈ 573 µM) | 200 (≈ 573 µM) | 200 (≈ 573 µM) | 400 (≈ 1150 µM) | 400 (≈ 1150 µM) | 400 (≈ 1150 µM) | Nn1c(CS(=O)(=O)c2ccc(Cl)cc2)nnc1-c1ccccc1 | 21 | 22 | 22 | 19 | 24 | 25 | 17 | 20 | 23 | 17 | 21 | 18 | 19 | 19 | –
10 | 400 (≈ 1260 µM) | – | 400 (≈ 1260 µM) | 400 (≈ 1260 µM) | 400 (≈ 1260 µM) | – | O=S(=O)(Cc1nnc(-c2ccccc2)s1)c1ccccc1 | 18 | 16 | 17 | 15 | 22 | 19 | 15 | 17 | 21 | 16 | 20 | 18 | 18 | 19 | –

Row | SMILES | MIC (Curvularia lunata [1]) [µg/mL] | MIC (Aspergillus niger [4]) [µg/mL] | MIC (Fusarium solani [9]) [µg/mL] | MIC (Bacillus subtilis [12]) [µg/mL] | MIC (Staphylococcus aureus [15]) [µg/mL] | MIC (Proteus vulgaris [19]) [µg/mL] | zone of inhibition at 100 µg/disc (Fusarium solani [2]) [mm] | zone of inhibition at 100 µg/disc (Curvularia lunata [3]) [mm] | zone of inhibition at 200 µg/disc (Aspergillus niger [5]) [mm] | zone of inhibition at 100 µg/disc (Aspergillus niger [6]) [mm] | zone of inhibition at 200 µg/disc (Fusarium solani [7]) [mm] | zone of inhibition at 200 µg/disc (Curvularia lunata [8]) [mm] | zone of inhibition at 100 µg/disc (Bacillus subtilis [10]) [mm] | zone of inhibition at 200 µg/disc (Bacillus subtilis [13]) [mm] | zone of inhibition at 200 µg/disc (Staphylococcus aureus [14]) [mm] | zone of inhibition at 100 µg/disc (Klebsiella pneumoniae [16]) [mm] | zone of inhibition at 200 µg/disc (Proteus vulgaris [17]) [mm] | zone of inhibition at 100 µg/disc (Proteus vulgaris [18]) [mm] | zone of inhibition at 200 µg/disc (Klebsiella pneumoniae [20]) [mm] | zone of inhibition at 100 µg/disc (Staphylococcus aureus [21]) [mm] | also measured
11 | CC(=O)N1CCN(c2ccc(OCC3COC(Cn4ccnc4)(c4ccc(Cl)cc4Cl)O3)cc2)CC1 (centres undefined) [KETOCONAZOLE] | 6.25 (≈ 11.8 µM) | 6.25 (≈ 11.8 µM) | 12.5 (≈ 23.5 µM) | – | – | – | 38 | 41 | 39 | 36 | 42 | 44 | – | – | – | – | – | – | – | – | –
12 | O=C(N[C@H](CO)[C@H](O)c1ccc([N+](=O)[O-])cc1)C(Cl)Cl [CHLORAMPHENICOL] | – | – | – | 6.25 (≈ 19.3 µM) | 6.25 (≈ 19.3 µM) | 12.5 (≈ 38.7 µM) | – | – | – | – | – | – | 38 | 44 | 41 | 37 | 45 | 42 | 42 | 35 | MIC (Klebsiella pneumoniae [11]): 6.25 µg/mL (≈ 19.3 µM)
